The term GI50 denotes the concentration that inhibits growth by half. As a reminder, the IC50 is the concentration that gives 50% inhibition. As usually defined, the inhibition is how much of the control response was suppressed.

The nature of series [1]: Cytotoxicity against ABCB1 over expressing human A2780 cells assessed as reduction in cell viability measured after 72 hrs by MTT assay. The series is classed as ADME, cell-based. The following applies: in the assay text read “human A2780 cells” for “ABCB1 over expressing human A2780 cells”. A digest of the protocol:
(§1)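 MTT cell viability. Compound dilution series prepared in culture medium at 3.16 µM to 1 mM (dilution stock; added 20 µL to 180 µL cells). Seeding per well: MDCK II and MDCK II BCRP 2000, A2780 and A2780/ADR 8000, H69AR 20,000. Incubated 72 h, 37 °C, 5% CO2. MTT 5 mg/mL added for 60 min, formazan dissolved in DMSO, absorbance 570 nm (690 nm background). Medium = 100%, 10% DMSO = 0% viability. GI50 by four-parameter logistic fit. Mean ± SEM of at least three independent experiments.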
In general terms: Tetrazolium assays rely on reduction of a dye to a coloured formazan, in cell work by metabolically active cells.

Series [2] relates to ABCG2. In words: Therapeutic index, ratio of GI50 for cytotoxicity against ABCG2 overexpressing MDCK-II cells to IC50 for inhibition of ABCG2 (unknown origin) expressed in MDCK-II cells. The following applies: dog.
Series [3] can be described thus: Cytotoxicity against ABCG2 overexpressing MDCK-II cells assessed as reduction in cell viability measured after 72 hrs by MTT assay. The series is classed as ADME, cell-based, Canis lupus familiaris. The following applies: dog. Summed up: as §1
Series [4] can be described thus: Cytotoxicity against ABCB1 over expressing human A2780 ADR cells assessed as reduction in cell viability measured after 72 hrs by MTT assay. The series is classed as ADME, cell-based. The note with it: ABCB1 overexpressing A2780 ADR cells. Summed up:
as §1

Series [5] deals with ATP-dependent translocase ABCB1 (Homo sapiens, UniProt P08183). In words: Inhibition of ABCB1 (unknown origin) expressed in human A2780 ADR cells assessed as reduction in calcein AM efflux preincubated for 30 mins followed by calcein AM addition and measured at 60 secs interval for 1 hr by fluorescence assay. The series is classed as cell-based. The following applies: read-out: IC50. A digest of the protocol: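 Calcein AM accumulation in A2780/ADR cells (30,000/well, Krebs-HEPES buffer pH 7.4). Cells preincubated with compound 30 min at 37 °C, 5% CO2. Then 20 µL of 3.125 µM calcein AM added. Fluorescence (ex 485/em 520 nm) read every 60 s for 1 h. […] Screening at 10 µM.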
ATP-dependent translocase ABCB1, sequence (P08183 whole entry): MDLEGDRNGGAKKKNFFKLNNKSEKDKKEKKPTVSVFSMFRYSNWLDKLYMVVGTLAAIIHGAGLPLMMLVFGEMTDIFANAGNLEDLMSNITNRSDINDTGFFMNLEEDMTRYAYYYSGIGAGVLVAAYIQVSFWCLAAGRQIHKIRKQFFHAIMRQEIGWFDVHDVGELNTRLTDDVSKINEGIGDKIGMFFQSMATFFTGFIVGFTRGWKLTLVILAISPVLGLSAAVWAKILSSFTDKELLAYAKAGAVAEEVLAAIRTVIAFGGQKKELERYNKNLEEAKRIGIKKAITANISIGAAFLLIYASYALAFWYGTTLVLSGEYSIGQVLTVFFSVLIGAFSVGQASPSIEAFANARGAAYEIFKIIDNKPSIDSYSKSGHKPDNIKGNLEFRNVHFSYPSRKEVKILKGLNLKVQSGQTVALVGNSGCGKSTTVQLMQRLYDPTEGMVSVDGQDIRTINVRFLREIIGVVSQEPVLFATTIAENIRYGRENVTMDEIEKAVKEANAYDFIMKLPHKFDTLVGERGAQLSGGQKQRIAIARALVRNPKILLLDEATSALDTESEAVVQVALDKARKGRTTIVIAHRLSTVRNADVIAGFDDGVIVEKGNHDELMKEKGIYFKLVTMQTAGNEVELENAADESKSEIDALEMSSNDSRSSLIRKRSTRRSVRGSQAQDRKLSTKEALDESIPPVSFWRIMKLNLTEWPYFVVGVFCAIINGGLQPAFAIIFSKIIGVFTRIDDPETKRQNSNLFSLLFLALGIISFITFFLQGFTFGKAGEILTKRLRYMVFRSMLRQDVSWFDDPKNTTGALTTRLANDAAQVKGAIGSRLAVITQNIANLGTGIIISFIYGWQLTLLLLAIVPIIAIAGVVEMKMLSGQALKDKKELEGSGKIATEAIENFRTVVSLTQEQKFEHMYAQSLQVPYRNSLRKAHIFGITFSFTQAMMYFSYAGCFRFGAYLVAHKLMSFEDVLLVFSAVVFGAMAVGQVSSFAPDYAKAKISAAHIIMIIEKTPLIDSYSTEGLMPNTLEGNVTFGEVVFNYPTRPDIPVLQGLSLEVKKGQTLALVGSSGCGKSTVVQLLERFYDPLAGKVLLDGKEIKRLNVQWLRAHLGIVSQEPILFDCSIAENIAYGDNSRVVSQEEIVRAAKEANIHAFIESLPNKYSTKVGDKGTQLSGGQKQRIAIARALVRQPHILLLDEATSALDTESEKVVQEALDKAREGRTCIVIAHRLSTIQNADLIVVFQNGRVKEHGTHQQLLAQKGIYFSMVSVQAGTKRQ

Series [6] is described as follows: Cytotoxicity against wild-type MDCK-II cells assessed as reduction in cell viability measured after 72 hrs by MTT assay. The series is classed as cell-based, Canis lupus familiaris. The following applies: dog. Summed up:
as §1

The target in series [7] is T1, ABCG2 (Homo sapiens, UniProt Q9UNQ0).
T1 sequence (Q9UNQ0 whole entry): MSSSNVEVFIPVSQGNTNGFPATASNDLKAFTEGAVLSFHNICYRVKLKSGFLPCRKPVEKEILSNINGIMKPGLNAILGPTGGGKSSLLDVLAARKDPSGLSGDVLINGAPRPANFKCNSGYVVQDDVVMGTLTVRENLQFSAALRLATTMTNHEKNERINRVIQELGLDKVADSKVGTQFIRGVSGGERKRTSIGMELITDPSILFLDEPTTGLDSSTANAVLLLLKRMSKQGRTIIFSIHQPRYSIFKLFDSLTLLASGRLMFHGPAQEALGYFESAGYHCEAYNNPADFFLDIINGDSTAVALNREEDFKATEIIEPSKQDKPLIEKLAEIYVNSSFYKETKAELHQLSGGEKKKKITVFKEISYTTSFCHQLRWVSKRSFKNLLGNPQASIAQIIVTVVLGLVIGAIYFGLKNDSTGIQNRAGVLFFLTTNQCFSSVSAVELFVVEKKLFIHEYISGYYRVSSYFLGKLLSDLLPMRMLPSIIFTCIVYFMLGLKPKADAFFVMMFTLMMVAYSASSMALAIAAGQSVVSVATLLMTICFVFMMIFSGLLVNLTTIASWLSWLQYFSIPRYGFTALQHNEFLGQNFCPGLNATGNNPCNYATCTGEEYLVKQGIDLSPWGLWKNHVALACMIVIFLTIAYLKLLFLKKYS
The experiment in a line: Inhibition of ABCG2 (unknown origin) expressed in MDCK-II cells assessed as reduction in pheophorbide A efflux measured after 2 hrs by flow cytometry relative to Ko143. The series is classed as cell-based. The following applies: MDCK-II cells expressing ABCG2, probe pheophorbide A, read-out: Imax. Summed up: (§2)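 Pheophorbide A accumulation in MDCK II BCRP cells, about 45,000 cells/well in Krebs-HEPES buffer pH 7.4. Compound dilutions were prepared at 0.316–100 µM, and 20 µL of 5 µM pheophorbide A was added. Incubated 2 h at 37 °C, 5% CO2. Fluorescence read by flow cytometry (ex 488 nm, em 695/50 nm). IC50 and Imax are mean ± SEM of at least three independent experiments.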
On the technique in general: In flow cytometry, cells or beads pass a laser one at a time.

In series [8] the target is ABCB1 (Homo sapiens, UniProt P08183). In words: Inhibition of ABCB1 (unknown origin) expressed in human A2780 ADR cells assessed as reduction in calcein AM efflux at 10 uM preincubated for 30 mins followed by calcein AM addition and measured at 60 secs interval for 1 hr by fluorescence assay relative to control. The series is classed as cell-based. The note with it: A2780 ADR cells expressing ABCB1, probe calcein AM, time 90 min. A digest of the protocol: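 Calcein AM accumulation in A2780/ADR cells (30,000/well, Krebs-HEPES buffer pH 7.4). Cells preincubated with compound 30 min at 37 °C, 5% CO2. Screening at 10 µM.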
ABCB1 (Homo sapiens, UniProt P08183), sequence (P08183 whole entry): as the sequence (P08183 whole entry) above

In series [9] the target is T2, Broad substrate specificity ATP-binding cassette transporter ABCG2 (Homo sapiens, UniProt Q9UNQ0).
T2 sequence (Q9UNQ0 whole entry): T1 sequence (Q9UNQ0 whole entry)
In words: Inhibition of ABCG2 (unknown origin) expressed in MDCK-II cells assessed as reduction in pheophorbide A efflux measured after 2 hrs by flow cytometry. The series is classed as cell-based. A digest of the protocol:
as §2

For series [10], the system named is ABCB1. In words: Therapeutic index, ratio of GI50 for cytotoxicity against ABCB1 over expressing human A2780 ADR cells to IC50 for inhibition of ABCB1 (unknown origin) expressed in human A2780 ADR cells. The following applies: ABCB1 overexpressing A2780 ADR cells.

Each structure is given as a SMILES string.

On to `N#Cc1ccc(Nc2cc(Nc3ccccc3O)nc(-c3ccccc3)n2)cc1`, for which the GI50 at 72 h worked out at 9.07 µM in [1], 4.61 µM in series [3], 9.96 µM in [4] and 4.23 µM in series [6]. The figures for the selectivity ratio with ABCG2 [2] and in the series with ABCB1 [10] were 20.7 and 3.34, respectively. Besides, the values for the IC50 in series [5] and in [9] were 2.98 µM and 0.223 µM, respectively. The Emax at 2 h on ABCG2 [7] came to 86%. Also, on ABCB1 [8], the inhibition at 1 h, 10 µM was greater than 20%.

These data come from ChEMBL document CHEMBL4706664, “Rational drug design of 6-substituted 4-anilino-2-phenylpyrimidines for exploration of novel ABCG2 binding site” (Eur J Med Chem, 2021).
